Compound activity (PubChem BioAssay)
Arr AP2 block: inhibitors of beta-arrestin/AP2 binding, primary screen, biochemical, GPCR trafficking, flow cytometry; beta-arrestin 1 C-terminal peptide binding to AP2 beta2-adaptin appendage (human); FITC-arrestin peptide / GST-AP2 beads; AP2 beta2 appendage carries R879A mutation; inhibition, % at 10 µM; actives 0.31% (n = 340,000); AID 504490, 2011;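 active means inhibition above a set limit, near 3 SD of compounds lacking own fluorescence, cut at about 54% in these data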
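Material – AP2 appendage R879A on GSH beads · Buffer or medium – PBS with 0.05% Tween 20 and 0.1% BSA · Probe or stimulus – fluorescein-tagged arrestin peptide at 50 nM final · Incubation – compound with beads 12 min RT, then probe 1 h RT · Detection – high-throughput flow cytometry of beads, ex 488, em 535 nm · Evaluation – percent response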
DSG3 Ab inh: inhibitors of pemphigus antibody binding to DSG3, primary screen, biochemical, bead-based, flow cytometry, scFv-GFP | Desmoglein-3 (Homo sapiens), P32926 | DSG3-coupled beads, scFv-anti-DSG3-GFP binding; hits give low values | binding (percent of control), % at 10 µM | actives 0.48% (n = 310,000) | AID 588358, 2011;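 active means binding more than 3 SD below its plate's average and above zero; inconclusive means below that plate limit but binding exactly zero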;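 further: hits lower antibody fragment binding to DSG3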
PolyA inhibitor: polyadenylation inhibitors in yeast reporter cells, primary screen, luminescence, S. cerevisiae | S. cerevisiae SKY197-pL101 polyadenylation reporter, beta-gal luminescence; efflux-impaired pdr1/pdr3 knockout yeast; score 100 = 6 SD above DMSO | activity score, % at 12 µM | actives 0.02% (n = 300,000);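 active means lowest replicate activity score at least 50, where 100 means six control SD above control mean; inconclusive means lowest score under 50 but half or more replicates reach 50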;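 further: yeast exposed to compound for 9 h at 30 °C; higher score means more reporter readthrough which indicates perturbed polyadenylation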
NALP1 inh: NALP1 inflammasome inhibitors in reconstituted yeast, colorimetric, S. cerevisiae, triplicate retest; inhibition, % at 10 µM; AID 2071, 2009; S. cerevisiae NALP1/ASC/caspase-1 growth, X-gal OD620, 72 h; actives 0.61% (n = 280,000); in the data active means inhibition mostly above about 24%, no sharp cut-off; inactive means mostly below about 32%
ALR inh: inhibitors of human ALR sulfhydryl oxidase, primary screen, biochemical, H2O2 detection, HRP-luminol luminescence, single point | FAD-linked sulfhydryl oxidase ALR (Homo sapiens), P55789 | purified ALR, DTT oxidation | inhibition, % (concentration not given with the values) | actives 3.8% (n = 290,000) | AID 485317, 2010;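 active means mean replicate inhibition above about 79%, with every replicate also reaching it, limit read from the data; inconclusive means only one of the two criteria met; inactive means mean below limit and not every replicate reaching it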
NALP3 yeast inh: NALP3 inflammasome inhibitors in reconstituted yeast, primary screen, luminescence, uHTS; Yeast reconstituted NLRP3/ASC/caspase-1, beta-gal luminescence, 24 h; actives 0.39% (n = 330,000); inhibition, % at 10 µM;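 active means inhibition of 50% or more; inactive means inhibition below 50%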
Each line names hits and unclear results; the compound was inactive in the other large screens. In the library only some 4.6% were active in any assay of this set; here they are far more common.

COC(=O)CSc1nc2c(c(-c3ccc(C)o3)c1C#N)CCCC2	none
COC(=O)CSc1nc2ccc(N)cc2s1	ALR inh 99
COc1ccc(NC(=O)CSCc2ccccc2C)cc1	ALR inh 84.0
CC(=O)N1CCN=C1SCc1ccc(F)cc1	ALR inh 99 (no result: DSG3 Ab inh)
CCc1nn(CC(=O)NCCCN2CCc3ccccc3C2)c(=O)c2cc3sccc3n12	ALR inh 95.2
Cn1c(SCC(=O)Nc2ccc3[nH]c(=O)[nH]c3c2)nnc1-c1ccc(F)cc1	ALR inh 99 (no result: NALP1 inh)
O=[N+]([O-])c1ccccc1Nc1cccc(F)c1	none (no result: PolyA inhibitor, NALP1 inh, ALR inh, NALP3 yeast inh)
COc1cccc(C(=O)NC(=S)Nc2ccc(Cl)cc2C(=O)O)c1	ALR inh 97
CCOC(=O)N1CCN(C(=O)CS(=O)Cc2nc(-c3ccc(OC)c(OC)c3)oc2C)CC1 (stereo not given)	ALR inh 99
COc1cccc(C(=O)NC(=S)Nc2ccc3c4c(cccc24)CC3)c1	none
COc1ccc(CN(CCN(C)C)Cc2ccccc2)c(OC)c1	DSG3 Ab inh 78
N/C(Cc1ccc(Cl)cc1)=N\OC(=O)c1ccc2ccccc2c1	none
CC(C)C(C(=O)Nc1nccs1)N1C(=O)c2ccccc2C1=O (stereo not given)	NALP1 inh 28
COC(=O)[C@H](CC(C)C)N(Cc1ccccc1)S(=O)(=O)N(Cc1ccc(OC)cc1)[C@@H](CC(C)C)C(=O)OC	none (no result: PolyA inhibitor, NALP1 inh)
O=C1CSC(c2ccc([N+](=O)[O-])cc2)N1c1ccc(O)cc1 (stereo not given)	none
CCn1c(SCC(=O)Nc2cccc(F)c2)nc2c(c1=O)SC(C)C2 (stereo not given)	none (no result: ALR inh)
O=C(/C=C/c1ccc(Cl)cc1)Nc1cc(S(=O)(=O)N2CCOCC2)ccc1N1CCOCC1	none (no result: PolyA inhibitor, NALP1 inh)
CCc1sc(C(=O)Nc2ccc3c(c2)OCCO3)cc1Br	none (no result: DSG3 Ab inh)
COc1ccc(/C=N/NC(=O)CCc2n[nH]c(=O)[nH]c2=O)cc1OC	none (no result: ALR inh)
Nc1ccccc1Sc1c[nH]c2ccccc12	ALR inh 99.2
CCOC(=O)c1c(C)c(C(=O)Nc2ccc(N(C)C)cc2)c(C)n1CC	ALR inh 98.9 (no result: NALP3 yeast inh)
COc1cc(/C=C2\C(=O)ON=C2c2ccccc2)cc(Br)c1O	none (no result: ALR inh)
CCn1c(SCC(=O)N2CCN(c3ccccc3)CC2)nc2c(c1=O)SC(C)C2 (stereo not given)	none
COc1ccc(C(=O)NCCC2=CCCCC2)cc1[N+](=O)[O-]	NALP1 inh 35
O=C(NCc1ccccc1)c1ncn(Cc2ccccc2)c1C(=O)NCc1ccccc1	none (no result: PolyA inhibitor, NALP1 inh)
O=C(Nc1cccc([N+](=O)[O-])c1)c1cnccn1	none
O=C(Nc1cc(-c2nc3ccccc3s2)ccc1Cl)c1ccc2c(c1)OCO2	none
CC(C)[C@H](NC(=O)N1CC(=O)Nc2ccccc21)C(=O)Nc1nccs1	DSG3 Ab inh inconclusive, ALR inh 91
c1ccc(-n2cnc3cc(NCc4cccs4)ccc32)cc1	ALR inh 97
O=C(COc1ccc(S(=O)(=O)N2CCOCC2)cc1Cl)NCc1ccc2c(c1)OCO2	none (no result: Arr AP2 block, PolyA inhibitor, NALP1 inh, ALR inh, NALP3 yeast inh)
O=C(NCCCn1ccnc1)C(=O)NCC(c1ccco1)N1CCN(c2ccccc2)CC1 (stereo not given)	PolyA inhibitor inconclusive, ALR inh 99.1
COCCN(Cc1cc2cc(C)ccc2n2nnnc12)C(=S)Nc1ccccc1C	NALP1 inh 24
